# Molecular target: Cannabinoid receptor 1 (Rattus norvegicus, UniProt P20272)
# Experiment: In vitro binding affinity against rat cannabinoid receptor 1 using 0.5 nM [3H]CP-55940
# Summary of the method: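 Competition binding on membranes from frozen Sprague-Dawley rat cerebellum (0.6 mg tissue per tube) in pH 7.4 buffer: 50 mM Tris-HCl, 3 mM MgCl2, 1 mM EDTA, 0.5% fat-free BSA. Incubated 1 h at 30 °C with serial ligand dilutions. Nonspecific binding determined with excess unlabelled CP-55940. GF/C filtration, scintillation counting, quadruplicate. Ki from IC50 via Cheng-Prusoff, Kd 0.5 nM.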
# Cannabinoid receptor 1, sequence (P20272 whole entry): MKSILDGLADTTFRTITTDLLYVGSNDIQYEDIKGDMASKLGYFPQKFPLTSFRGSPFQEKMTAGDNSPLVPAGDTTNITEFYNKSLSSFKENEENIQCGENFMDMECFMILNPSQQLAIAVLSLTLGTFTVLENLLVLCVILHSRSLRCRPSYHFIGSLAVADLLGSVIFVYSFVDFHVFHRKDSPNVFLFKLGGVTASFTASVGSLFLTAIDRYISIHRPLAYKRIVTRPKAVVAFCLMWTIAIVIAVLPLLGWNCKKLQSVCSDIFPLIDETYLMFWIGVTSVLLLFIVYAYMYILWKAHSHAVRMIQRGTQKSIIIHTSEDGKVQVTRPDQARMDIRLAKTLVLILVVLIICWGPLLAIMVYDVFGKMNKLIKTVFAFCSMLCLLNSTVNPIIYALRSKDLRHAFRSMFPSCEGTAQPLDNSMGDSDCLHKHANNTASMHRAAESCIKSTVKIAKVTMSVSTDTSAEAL
row,SMILES,Ki [nM]
1,CN1CCCCC1Cn1cc(C(=O)c2ccc(F)c3ccccc23)c2ccccc21 (stereo not given),0.7
2,CN1CCCCC1Cn1nc(C(=O)c2cccc3ccccc23)c2ccccc21 (stereo not given),1.4
3,CN1CCCCC1Cn1cc(C(=O)c2cccc3cc(O)ccc23)c2ccccc21 (stereo not given),4
4,CN1CCCCC1Cn1cc(C(=O)c2ccc(C#N)c3ccccc23)c2ccccc21 (stereo not given),1.1
5,CN1CCCCC1Cn1cc(C(=O)c2ccc(Br)c3ccccc23)c2ccccc21 (stereo not given),1.7
6,COc1ccc(C(=O)c2cn(CC3CCCCN3C)c3ccccc23)c2ccccc12 (stereo not given),2.3
7,CN1CCCCC1Cn1cc(C(=O)c2ccc([N+](=O)[O-])c3ccccc23)c2ccccc21 (stereo not given),12.4
8,CN1CCCCC1Cn1cc(C(=O)Nc2cccc3ccccc23)c2ccccc21 (stereo not given),100
9,CN1CCCCC1Cn1cc(C(=O)N2CCCC3CCCCC32)c2ccccc21 (stereo not given),12
10,CN1CCCCC1Cn1cc(C(=O)c2ccc(CCO)c3ccccc23)c2ccccc21 (stereo not given),1.3
11,CN1CCCCC1Cn1cc(C(=O)c2ccccc2I)c2ccccc21 (stereo not given),1.2
12,Cc1ccc(C(=O)c2cn(CC3CCCCN3C)c3ccccc23)c2ccccc12 (stereo not given),1.1
13,CN1CCCCC1Cn1cc(C(=O)c2ccc(O)c3ccccc23)c2ccccc21 (stereo not given),2.2
14,Cc1ccc2ccccc2c1C(=O)c1cn(CC2CCCCN2C)c2ccccc12 (stereo not given),7.8
15,CN1CCCCC1Cn1cc(C(=O)c2cccc3ccccc23)c2ccccc21 (stereo not given),0.9
